From ChEMBL document CHEMBL4406803, “A- and D-Ring Structural Modifications of an Androsterone Derivative Inhibiting 17β-Hydroxysteroid Dehydrogenase Type 3: Chemical Synthesis and Structure-Activity Relationships” (J Med Chem, 2019)
Activity calls are given as the source filed them. The rule behind the calls is not given here.

How the values were obtained:
[1] = Stability of the compound in human liver S9 fraction at 10 uM measured after 1 hr by NADPH by HPLC-MS analysis; type: ADME, subcellular; conditions: s9, 1 h
How it was run: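 Substrate (10 µM) was incubated 1 h at 37 °C with 40 µg human liver S9 fraction in 50 mM Tris with 10 mM MgCl2, with or without 10 mM NADPH. The reaction was stopped with MeOH. Remaining parent was measured by HPLC-MS (UV 190 nm) as the AUC ratio with/without NADPH ×100. Values are the mean ± SD of four independent experiments.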

[2] = target: T1, 17-beta-hydroxysteroid dehydrogenase type 3 (Homo sapiens, UniProt P37058); assay: Inhibition of 17beta-HSD3 (unknown origin) expressed in human LNCAP cells assessed as reduction in [14C]-testosterone formation from [14C]-4-androstene-3,17-dione measured after 1 hr; type: cell-based
T1 sequence (P37058 whole entry): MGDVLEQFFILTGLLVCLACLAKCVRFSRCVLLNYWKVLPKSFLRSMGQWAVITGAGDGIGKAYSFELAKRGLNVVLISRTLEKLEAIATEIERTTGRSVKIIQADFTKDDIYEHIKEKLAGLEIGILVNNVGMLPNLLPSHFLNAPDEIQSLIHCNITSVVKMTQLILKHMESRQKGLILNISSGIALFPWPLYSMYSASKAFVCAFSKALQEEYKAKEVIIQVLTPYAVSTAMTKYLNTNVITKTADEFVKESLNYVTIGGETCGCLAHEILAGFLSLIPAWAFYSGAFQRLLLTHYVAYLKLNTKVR
How it was run: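 Transfected LNCaP[17β-HSD3] cells were incubated 1 h with 15 nM [14C]-4-androstenedione and inhibitor at seven concentrations (0.001–5.0 µM; 0.05% DMSO). [14C]-T formation was measured by TLC and radioimaging. IC50 was obtained by curve fitting, averaging two independent experiments in triplicate.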

[3] = tested on: LAPC4; assay: Androgenic activity in human LAPC4 cells expressing androgen receptor assessed as effect on cell proliferation at 0.5 uM supplemented with fresh medium containing compounds every 3 days for 7 days by MTS assay (reference value: 100%); type: ADME, cell-based; conditions: lapc4, 168 h
How it was run: (§1)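 Androgen-dependent LAPC-4 cells were seeded at 5,000 per well in IMDM with 5% dextran-coated charcoal-treated FBS and pre-incubated 24 h at 37 °C, 5% CO2. Compounds were added from DMSO stock at 0.1, 0.5 and 1.0 µM, with 0.05% DMSO in controls. Incubation lasted 7 days, with a medium change at day 3. Growth was read by MTS (4 h, 490 nm) as % of untreated control (100%), in triplicate.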

[4] = tested on: LAPC4; assay: Androgenic activity in human LAPC4 cells expressing androgen receptor assessed as effect on cell proliferation at 1 uM supplemented with fresh medium containing compounds every 3 days for 7 days by MTS assay (reference value: 100%); type: ADME, cell-based; conditions: lapc4, 168 h; how it was run: as §1
[5] = target: T2, 17-beta-hydroxysteroid dehydrogenase type 3 (Homo sapiens) (UniProt P37058); assay: Inhibition of 17beta-HSD3 (unknown origin) expressed in human LNCAP cells assessed as reduction in [14C]-testosterone formation from [14C]-4-androstene-3,17-dione at 0.1 uM measured after 1 hr relative to control; type: cell-based
T2 sequence (whole entry): T1 sequence (P37058 whole entry)
How it was run: (§2)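 LNCaP cells stably transfected with 17β-HSD3 were plated at 10,000 per well in hygromycin-free medium and grown 2 days. They were then given 15 nM [14C]-4-androstenedione plus inhibitor at 0.1, 0.5 or 1.0 µM (0.05% DMSO final) for 1 h. Steroids were ether-extracted, separated by TLC and quantified by radioimaging. Results are % inhibition of conversion to T.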

[6] = tested on: LAPC4; assay: Androgenic activity in human LAPC4 cells expressing androgen receptor assessed as effect on cell proliferation at 0.1 uM supplemented with fresh medium containing compounds every 3 days for 7 days by MTS assay (reference value: 100%); type: ADME, cell-based; conditions: lapc4, 168 h; how it was run: as §1
[7] = target: T2, 17-beta-hydroxysteroid dehydrogenase type 3 (Homo sapiens); assay: Inhibition of 17beta-HSD3 (unknown origin) expressed in human LNCAP cells assessed as reduction in [14C]-testosterone formation from [14C]-4-androstene-3,17-dione at 1 uM measured after 1 hr relative to control; type: cell-based; how it was run: as §2
[8] = target: T2, 17-beta-hydroxysteroid dehydrogenase type 3 (Homo sapiens); assay: Inhibition of 17beta-HSD3 (unknown origin) expressed in human LNCAP cells assessed as reduction in [14C]-testosterone formation from [14C]-4-androstene-3,17-dione at 0.5 uM measured after 1 hr relative to control; type: cell-based; how it was run: as §2
[9] = tested on: PC-3; assay: Antiproliferative activity against AR-deficient human PC3 cells assessed as reduction in cell proliferation at 0.5 uM measured after 3 days by MTS assay relative to control; type: functional; design: scale not given: the % may be the effect or the level left
How it was run: (§3)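 Androgen-independent PC-3 cells were plated at 3,000 per well in triplicate in RPMI-1640 with 10% FBS. Compounds were added at 0.1, 0.5 and 1.0 µM from DMSO stock, with 0.05% DMSO in controls, and incubated 3 days. Growth was read by MTS (4 h, 490 nm) and expressed as % of non-treated control (100%).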

[10] = target: T3, 17-beta-hydroxysteroid dehydrogenase type 3 (Rattus norvegicus, UniProt O54939); assay: Inhibition of 17beta-HSD3 in Sprague-Dawley rat testes microsomal fraction assessed as reduction in [14C]-testosterone formation from [14C]-4-androstene-3,17-dione measured after 2 hrs; design: species or system Testis
T3 sequence (O54939 whole entry): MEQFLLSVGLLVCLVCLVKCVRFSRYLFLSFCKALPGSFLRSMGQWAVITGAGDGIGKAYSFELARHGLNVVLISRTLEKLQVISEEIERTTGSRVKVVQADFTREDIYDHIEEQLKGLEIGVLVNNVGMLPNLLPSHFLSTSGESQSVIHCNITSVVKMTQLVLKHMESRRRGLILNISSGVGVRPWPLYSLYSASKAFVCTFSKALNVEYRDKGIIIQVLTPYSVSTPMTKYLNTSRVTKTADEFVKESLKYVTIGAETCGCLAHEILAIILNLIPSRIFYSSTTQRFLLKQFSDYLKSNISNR
How it was run: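 The enzyme source was a microsomal fraction from Sprague-Dawley rat testes, prepared by homogenization in phosphate/sucrose/EDTA buffer (pH 7.5) and centrifugation at 100,000 g. The assay ran 2 h at 37 °C in 50 mM sodium phosphate (pH 7.4, 20% glycerol, 1 mM EDTA) with NADPH cofactor and [14C]-4-androstenedione. [14C]-T formation was measured at six inhibitor concentrations in triplicate, and IC50 was fitted from the curves.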

[11] = tested on: LAPC4; assay: Antiproliferative activity against human LAPC4 cells expressing androgen receptor assessed as inhibition of cell proliferation at 0.5 uM supplemented with fresh medium containing compounds every 3 days for 7 days by MTS assay relative to control; type: functional; how it was run: as §1
[12] = Plasma concentration in mouse at 25 mg/kg, sc administered as single dose measured after 3 hrs by LC-MS/MS analysis; type: ADME, organism-based
How it was run: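 Female mice were fasted 8 h, then given a single 25 mg/kg subcutaneous dose in 0.1 mL of 0.4% aqueous methylcellulose with 8% DMSO. At 3 h, blood was taken by cardiac puncture into K-EDTA tubes (3 mice per group). Plasma was extracted and analysed by LC-MS/MS against a plasma calibration curve.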

[13] = tested on: LAPC4; assay: Antiproliferative activity against human LAPC4 cells expressing androgen receptor assessed as inhibition of cell proliferation at 0.1 uM supplemented with fresh medium containing compounds every 3 days for 7 days by MTS assay relative to control; type: functional; how it was run: as §1
[14] = tested on: PC-3; assay: Antiproliferative activity against AR-deficient human PC3 cells assessed as reduction in cell proliferation at 1 uM measured after 3 days by MTS assay relative to control; type: functional; design: scale not given: the % may be the effect or the level left; how it was run: as §3
[15] = tested on: PC-3; assay: Antiproliferative activity against AR-deficient human PC3 cells assessed as reduction in cell proliferation at 0.1 uM measured after 3 days by MTS assay relative to control; type: functional; design: scale not given: the % may be the effect or the level left; how it was run: as §3
[16] = tested on: LAPC4; assay: Antiproliferative activity against human LAPC4 cells expressing androgen receptor assessed as inhibition of cell proliferation at 1 uM supplemented with fresh medium containing compounds every 3 days for 7 days by MTS assay relative to control; type: functional; how it was run: as §1
[17] = tested on: LAPC4; assay: Antiproliferative activity against human LAPC4 cells expressing androgen receptor assessed as inhibition of cell proliferation supplemented with fresh medium containing compounds every 3 days for 7 days by MTS assay; type: functional, cell-based; how it was run: as §1
[18] = tested on: T47D; assay: Estrogenic activity in human T47D cells assessed as stimulation of cell proliferation at 1 to 5 uM; type: ADME, cell-based
[19] = tested on: T47D; assay: Antiproliferative activity against human T47D cells assessed as reduction in cell proliferation at 1 to 5 uM; type: functional, cell-based

Structure (SMILES)	Stability [1]	IC50 [2] [µM]	inhibition [5] [%]	inhibition [7] [%]	inhibition [8] [%]	IC50 [10] [µM]	concentration at 3 h [12] [µg/mL]	Activity [3] [%]	Activity [4] [%]	Activity [6] [%]	Activity [9] [%]	inhibition (INH) [11] [%]	inhibition (INH) [13] [%]	Activity [14] [%]	Activity [15] [%]	inhibition (INH) [16] [%]	inhibition [17]	Activity [18]	Activity [19]
CC1CN(S(=O)(=O)c2ccccc2C(F)(F)F)C(C)CN1C(=O)c1ccc2c(c1)CC[C@@H]1[C@@H]2CC[C@]2(C)C(=O)CC[C@@H]12 (some centres not stated)	Stable	0.1	45	90	78	0.11	0.108	–	–	–	0	54	40	6	7	63	Dose-dependent effect	–	–
CC1CN(S(=O)(=O)c2ccccc2C(F)(F)F)C(C)CN1C[C@@]1(O)CC[C@H]2[C@@H](CC[C@@H]3[C@@H]2CC[C@]2(C)C(=O)CC[C@@H]32)C1 (some centres not stated)	Unstable	0.22	20	94	82	–	–	66.3	63.1	92.8	–	–	–	–	–	–	–	–	–
CC1CN(S(=O)(=O)c2ccccc2C(F)(F)F)C(C)CN1CC(O)c1ccc2c(c1)CC[C@@H]1[C@@H]2CC[C@]2(C)C(=O)CC[C@@H]12 (single isomer, unassigned; diastereomer B) [listing 1 of 2 here]	–	0.02	–	–	–	0.06	0.0487	–	–	–	6	32	-3	5	8	44	–	–	–
CC1CN(S(=O)(=O)c2ccccc2C(F)(F)F)C(C)CN1CCc1ccc2c(c1)CC[C@@H]1[C@@H]2CC[C@]2(C)C(=O)CC[C@@H]12 (some centres not stated)	–	0.13	38	70	60	0.1	0.0516	–	–	–	5	80	48	1	1	79	Dose-dependent effect	Non-Toxic	inactive
CC1CN(S(=O)(=O)c2ccccc2C(F)(F)F)C(C)CN1Cc1cc2c(cc1O)CC[C@@H]1[C@@H]2CC[C@]2(C)C(=O)CC[C@@H]12 (some centres not stated)	–	0.17	50	84	76	0.12	0.0893	–	–	–	5	7	0	7	4	6	–	Non-Toxic	inactive
CC1CN(S(=O)(=O)c2ccccc2C(F)(F)F)C(C)CN1CC(O)c1ccc2c(c1)CC[C@@H]1[C@@H]2CC[C@]2(C)C(=O)CC[C@@H]12 (single isomer, unassigned; diastereomer B) [listing 2 of 2 here]	–	–	84	100	98	–	–	–	–	–	–	–	–	–	–	–	Dose-dependent effect	–	–

Further lines, with some results ahead:

Stability [1]	IC50 [2] [µM]	inhibition [5] [%]	inhibition [7] [%]	inhibition [8] [%]	IC50 [10] [µM]	concentration at 3 h [12] [µg/mL]	Structure (SMILES)	Activity [3] [%]	Activity [4] [%]	Activity [6] [%]	Activity [9] [%]	inhibition (INH) [11] [%]	inhibition (INH) [13] [%]	Activity [14] [%]	Activity [15] [%]	inhibition (INH) [16] [%]	inhibition [17]	Activity [18]	Activity [19]
Stable	2.6	10	42	30	–	–	CC(=O)[C@H]1CC[C@H]2[C@@H]3CC[C@H]4C[C@@](O)(CN5CC(C)N(S(=O)(=O)c6ccccc6C(F)(F)F)CC5C)CC[C@]4(C)[C@H]3CC[C@]12C (some centres not stated)	26.4	27.1	45.9	–	–	–	–	–	–	–	–	–
Stable	0.2	22	90	75	–	–	CC1CN(S(=O)(=O)c2ccccc2C(F)(F)F)C(C)CN1C[C@@]1(O)CC[C@@]2(C)[C@@H](CC[C@@H]3[C@@H]2CC[C@]2(C)C(=O)[C@H](F)C[C@@H]32)C1 (some centres not stated)	134.2	126.6	147.7	–	–	–	–	–	–	–	–	–
Unstable	0.09	60	100	96	0.08	0.0277	CC1CN(S(=O)(=O)c2ccccc2C(F)(F)F)C(C)CN1C[C@@]1(O)CC[C@@]2(C)[C@@H](CC[C@@H]3[C@@H]2CC[C@]2(C)C(=O)CC[C@@H]32)C1 (some centres not stated)	–	–	–	6	52	4	11	9	67	Dose-dependent effect	–	–
Stable	0.22	40	90	80	–	0.0947	CC1CN(S(=O)(=O)c2ccccc2C(F)(F)F)C(C)CN1C[C@@]1(O)CC[C@@]2(C)[C@@H](CC[C@@H]3[C@@H]2CC[C@]2(C)/C(=N/O)CC[C@@H]32)C1 (some centres not stated)	–	–	–	6	41	-8	4	10	56	Dose-dependent effect	–	–
